Test results as given in ChEMBL document CHEMBL1148725, “2,2,2-Trichloro-N-({2-[2-(dimethylamino)ethyl]-1,3-dioxo-2,3-dihydro-1H-benzo[de]isoquinolin- 5-yl}carbamoyl)acetamide (UNBS3157), a novel nonhematotoxic naphthalimide derivative with potent antitumor activity” (J Med Chem, 2007).
Activity calls are given as the source filed them. The rule behind the calls is not given here.

Columns and labels:
[1] = Antiproliferative activity against Hs683 cells after 72 hrs by MTT assay; type: functional, cell-based, Homo sapiens, Hs 683; conditions: Homo sapiens, Hs 683, 72 h
Outline: (§1)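 Cells cultured with each compound for three days; growth then read by the MTT colorimetric assay and reported as IC50 (µM).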

[2] = Antiproliferative activity against U373MG cells after 72 hrs by MTT assay; type: functional, cell-based, Homo sapiens, U-373MG ATCC; conditions: Homo sapiens, U373 MG, 72 h; outline: as §1
HCT-15 = assay: Antiproliferative activity against HCT15 cells after 72 hrs by MTT assay; type: functional, cell-based, Homo sapiens; conditions: Homo sapiens, HCT-15, 72 h; outline: as §1
LoVo = assay: Antiproliferative activity against LoVo cells after 72 hrs by MTT assay; type: functional, cell-based, Homo sapiens; conditions: Homo sapiens, LoVo, 72 h; outline: as §1
A549 [3] = assay: Antiproliferative activity against A549 cells after 72 hrs by MTT assay; type: functional, cell-based, Homo sapiens; conditions: Homo sapiens, A549, 72 h; outline: as §1
MCF7 [4] = assay: Antiproliferative activity against MCF7 cells after 72 hrs by MTT assay; type: functional, cell-based, Homo sapiens; conditions: Homo sapiens, MCF7, 72 h; outline: as §1
[5] = Toxicity in ip dosed B6D2F1 mouse; type: organism-based; conditions: in vivo
Outline: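 Acute MTD was set by a single i.p. dose to groups of three healthy female B6D2F1 mice, at 2.5, 5, 10, 20, 40, 80 and 160 mg/kg. The MTD is the dose just below the lowest dose that killed at least one mouse.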

L1210 [6] = assay: Antitumor activity in L1210 cells xenografted B6D2F1 mouse at 10 mg/kg, ip relative to control; type: functional; conditions: route intraperitoneal
Outline: (§2)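 Mice grafted with L1210 leukaemia cells on day 0, then dosed i.p. four times weekly on days 1-4 and 8-11. Five mice per group. Outcome is %T/C, the median survival of treated over control. Kruskal-Wallis test followed by Dunn comparisons against control.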

L1210 [7] = assay: Antitumor activity in L1210 cells xenografted B6D2F1 mouse at 20 mg/kg, ip relative to control; type: functional; conditions: route intraperitoneal; outline: as §2
L1210 [8] = assay: Antitumor activity in L1210 cells xenografted B6D2F1 mouse at 40 mg/kg, ip relative to control; type: functional; conditions: route intraperitoneal; outline: as §2
L1210 [9] = assay: Antitumor activity in L1210 cells xenografted B6D2F1 mouse at 80 mg/kg, ip relative to control; type: functional; conditions: route intraperitoneal; outline: as §2
L1210 [10] = assay: Antitumor activity in L1210 cells xenografted B6D2F1 mouse at 120 mg/kg, ip relative to control; type: functional; conditions: route intraperitoneal; outline: as §2
Mus musculus [11] = assay: Toxicity in B6D2F1 mouse at 120 mg/kg, ip; type: organism-based; parameters: dose 120 mg/kg, route intraperitoneal; conditions: in vivo
Outline: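 Healthy female B6D2F1 mice, 10 per group, dosed i.p. in DMSO/saline (5:95 v/v) three times weekly for five weeks at two levels set relative to MTD; sacrificed 3 days after final dose; platelet, RBC and WBC counted by Coulter counter.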

Mus musculus [12] = assay: Hematotoxicity in ip dosed B6D2F1 mouse assessed as decrease in platelet count; type: organism-based; conditions: in vivo
Outline: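 Healthy female B6D2F1 mice, 10 per group, dosed i.p. three times weekly for five weeks at two dose levels set relative to MTD. Vehicle DMSO/saline 5:95 v/v. Killed 3 days after the last dose; blood platelet, RBC and WBC counts taken with a Coulter counter.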

A549 [13] = assay: Antitumor activity against human A549 cells xenografted in mouse at 10 mg/kg, iv; type: functional, organism-based; parameters: dose 10 mg/kg
Outline: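 Human A549 NSCLC cells grafted orthotopically into the lungs of immunocompromised mice. Compound given i.v. at 10 mg/kg. Survival gain assessed by survival curve analysis.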

[14] = target: T1, DNA topoisomerase 1 (Homo sapiens) (UniProt P11387); assay: Inhibition of human topoisomerase 1 by DNA unwinding test
T1 sequence (whole entry): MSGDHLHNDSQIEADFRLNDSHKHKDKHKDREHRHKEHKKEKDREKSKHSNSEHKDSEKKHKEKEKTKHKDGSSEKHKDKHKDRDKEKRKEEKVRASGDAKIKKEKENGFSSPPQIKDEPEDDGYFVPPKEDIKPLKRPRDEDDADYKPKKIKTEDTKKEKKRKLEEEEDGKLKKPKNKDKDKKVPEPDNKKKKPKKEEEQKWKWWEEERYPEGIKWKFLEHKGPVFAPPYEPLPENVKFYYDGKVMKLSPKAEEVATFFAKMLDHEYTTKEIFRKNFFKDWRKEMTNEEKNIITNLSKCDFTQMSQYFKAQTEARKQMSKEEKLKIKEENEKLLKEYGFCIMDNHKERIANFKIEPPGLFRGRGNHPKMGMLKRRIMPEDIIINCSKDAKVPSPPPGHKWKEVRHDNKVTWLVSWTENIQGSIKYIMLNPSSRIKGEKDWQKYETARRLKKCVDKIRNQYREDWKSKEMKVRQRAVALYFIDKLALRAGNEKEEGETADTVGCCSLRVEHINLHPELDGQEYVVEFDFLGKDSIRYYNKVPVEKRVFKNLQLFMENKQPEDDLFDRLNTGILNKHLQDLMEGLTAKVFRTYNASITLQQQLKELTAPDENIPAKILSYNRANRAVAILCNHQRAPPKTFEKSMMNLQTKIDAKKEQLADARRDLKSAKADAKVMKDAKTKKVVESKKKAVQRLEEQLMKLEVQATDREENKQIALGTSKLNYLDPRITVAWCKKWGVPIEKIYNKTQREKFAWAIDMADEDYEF
Outline: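 DNA unwinding assay: relaxed pBR322 plasmid converted to supercoiled form in presence of topoisomerase I; compounds at final 4–32 µM (one up to 15–55 µM); ethidium bromide-stained agarose gels; UC50 taken as concentration shifting relaxed band to midpoint between supercoiled and relaxed states.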

[15] = target: DNA topoisomerase 2-alpha (Homo sapiens) (UniProt P11388); assay: Inhibition of human topoisomerase 2-mediated kinetoplast DNA […] at 50 uM
Outline: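 Topoisomerase II strand-passage activity by kDNA decatenation; compounds at 50 µM; catenated networks stay in wells, decatenated kDNA enters ethidium bromide-stained agarose gel; no-enzyme and no-drug reactions as controls.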

MCF7 [16] = assay: Induction of apoptosis in human MCF7 cells assessed as p53 activation; type: functional, cell-based
Outline: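 MCF-7 cells treated and p53 activation assessed by immunoblotting, with tubulin as loading control. Adriamycin (2.5 µM, 24 h) served as positive control.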

Homo sapiens = organism: Homo sapiens; assay: Inhibition of human topoisomerase 2 at 50 uM by plasmid linearization assay
MDA-MB-231 = assay: Antitumor activity against human MDA-MB-231 cells xenografted in immunocompromised mouse at 10 mg/kg, iv

Chain of DNA topoisomerase 2-alpha (Homo sapiens) (P11388 whole entry): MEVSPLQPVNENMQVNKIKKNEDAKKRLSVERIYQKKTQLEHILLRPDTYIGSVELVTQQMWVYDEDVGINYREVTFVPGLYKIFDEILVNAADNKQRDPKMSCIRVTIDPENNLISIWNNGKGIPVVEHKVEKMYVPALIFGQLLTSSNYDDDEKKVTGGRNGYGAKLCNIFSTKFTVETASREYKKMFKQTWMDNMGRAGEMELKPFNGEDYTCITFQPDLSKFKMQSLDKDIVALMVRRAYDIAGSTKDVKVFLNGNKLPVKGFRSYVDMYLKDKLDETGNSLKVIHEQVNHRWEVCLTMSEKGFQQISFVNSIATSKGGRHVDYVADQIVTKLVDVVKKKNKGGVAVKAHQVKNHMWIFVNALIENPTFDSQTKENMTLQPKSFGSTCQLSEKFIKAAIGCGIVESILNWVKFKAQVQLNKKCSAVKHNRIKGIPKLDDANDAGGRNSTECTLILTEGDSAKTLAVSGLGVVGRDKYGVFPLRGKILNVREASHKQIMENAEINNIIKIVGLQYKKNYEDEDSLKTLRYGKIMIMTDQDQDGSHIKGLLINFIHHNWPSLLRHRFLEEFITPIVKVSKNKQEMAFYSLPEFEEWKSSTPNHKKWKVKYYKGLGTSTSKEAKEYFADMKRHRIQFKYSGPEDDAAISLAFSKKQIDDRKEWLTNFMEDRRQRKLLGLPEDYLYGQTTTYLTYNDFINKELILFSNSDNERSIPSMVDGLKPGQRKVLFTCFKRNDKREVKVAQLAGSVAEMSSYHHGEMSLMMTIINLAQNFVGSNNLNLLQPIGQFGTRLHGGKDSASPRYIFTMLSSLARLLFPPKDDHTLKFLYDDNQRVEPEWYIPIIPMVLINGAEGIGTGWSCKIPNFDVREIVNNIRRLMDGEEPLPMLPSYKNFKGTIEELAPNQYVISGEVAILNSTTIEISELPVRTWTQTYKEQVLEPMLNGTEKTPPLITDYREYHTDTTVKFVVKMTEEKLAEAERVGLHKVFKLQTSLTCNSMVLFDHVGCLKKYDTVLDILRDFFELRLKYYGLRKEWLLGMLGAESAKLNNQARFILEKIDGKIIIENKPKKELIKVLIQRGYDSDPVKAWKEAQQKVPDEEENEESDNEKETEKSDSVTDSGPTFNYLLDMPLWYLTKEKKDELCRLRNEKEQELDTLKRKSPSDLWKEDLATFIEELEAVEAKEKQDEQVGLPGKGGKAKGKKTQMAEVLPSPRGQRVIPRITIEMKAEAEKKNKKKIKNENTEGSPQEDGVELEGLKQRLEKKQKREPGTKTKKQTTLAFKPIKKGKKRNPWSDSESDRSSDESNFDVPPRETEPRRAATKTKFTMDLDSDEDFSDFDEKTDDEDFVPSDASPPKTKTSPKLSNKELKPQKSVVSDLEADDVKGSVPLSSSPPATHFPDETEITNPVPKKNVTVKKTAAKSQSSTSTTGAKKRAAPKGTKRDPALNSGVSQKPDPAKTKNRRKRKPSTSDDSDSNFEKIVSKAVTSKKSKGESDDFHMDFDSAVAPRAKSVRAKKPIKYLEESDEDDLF

Row | SMILES | IC50 [1] [µM] | IC50 [2] [µM] | IC50 (HCT-15) [µM] | IC50 (LoVo) [µM] | IC50 (A549 [3]) [µM] | IC50 (MCF7 [4]) [µM] | MTD [5] [mg/kg] | Activity (L1210 [6]) [%] | Activity (L1210 [7]) [%] | Activity (L1210 [8]) [%] | Activity (L1210 [9]) [%] | Activity (L1210 [10]) [%] | Activity (Mus musculus [11]) | Activity (Mus musculus [12]) | Activity (A549 [13]) | UC50 [14] [µM] | Activity [15] | Activity (MCF7 [16]) | Activity (Homo sapiens) | Activity (MDA-MB-231)
1 | CN(C)CCN1C(=O)c2cccc3cc(/N=C\c4cc5c(cc4[N+](=O)[O-])OCO5)cc(c23)C1=O | > 10 | 5 | > 10 | > 10 | > 10 | > 10 | > 160 | 215 | 195 | 278 | >300 | 40 | Toxic | Toxic | – | – | – | – | – | –
2 | CN(C)CCN1C(=O)c2cccc3cc(/N=C\c4ccc5c(c4)OCO5)cc(c23)C1=O | > 10 | > 10 | 9 | 8.3 | > 10 | > 10 | 80 | 115 | 150 | 165 | 288 | 41 | Toxic | Toxic | – | – | – | – | – | –
3 | CN(C)CCN1C(=O)c2cccc3cc(N)cc(c23)C1=O | – | – | – | – | – | – | – | – | – | – | – | – | – | – | inactive | 8 | Active | Active | Active | Active
